Measured values from different studies.
EAPA: Endothiapepsin (EAPA, Cryphonectria parasitica, UniProt P11838)
Tmem97: Sigma intracellular receptor 2 (Tmem97, Rattus norvegicus, UniProt Q5U3Y7)
Trypanothione synthetase: Trypanothione synthetase (Trypanosoma cruzi, UniProt Q9GT49)
BDKRB2: B2 bradykinin receptor (BDKRB2, Homo sapiens, UniProt P30411)
dxs: 1-deoxy-D-xylulose-5-phosphate synthase (dxs, Deinococcus radiodurans, UniProt Q9RUB5)
MMP3: Stromelysin-1 (MMP3, Homo sapiens, UniProt P08254)

CCN(Cc1ccccc1C(F)(F)F)C(=O)C1CCN(S(=O)(=O)c2ccc3[nH]ncc3c2)CC1 — inhibition (Melatonin receptor type 1A (MTNR1A, Homo sapiens, UniProt P48039); ligand displacement, radioligand; 10 µM): 34%
NNC(c1nnnn1CC(c1ccccc1)c1ccccc1)C1CCCCC1 (centres unmarked) — inhibition (EAPA; enzyme activity, inhibitor; 200 µM): 71.3%
CN1CC(Oc2cnc(C#N)cc2-c2ccn3nc(NC(=O)C4CC4)cc3c2)C1 — inhibition (MAPK/MAK/MRK overlapping kinase (MOK, Homo sapiens, UniProt Q9UQ07); enzyme activity, inhibitor; 1 µM): 15%
CCCNc1nc2ccccc2n1Cc1ccc(Cl)cc1 — inhibition (Tmem97; ligand displacement; 10 µM): 54%
NCCNC(=O)CN1C(=O)Cc2c([nH]c3ccc(Br)cc23)-c2ccc(Cl)cc21 — inhibition (Trypanothione synthetase; enzyme activity, inhibitor, absorbance; 30 µM): 26.3%
CCC(C)C(NN)c1nnnn1CC(c1ccccc1)c1ccccc1 (centres unmarked) — inhibition (EAPA; enzyme activity, inhibitor; 200 µM): 40.3%
Oc1cccc(Nc2nc(-c3ccc(F)cc3F)cs2)c1 — inhibition (Substance-P receptor (TACR1, Homo sapiens, UniProt P25103); cell-free assay; 10 µM): 30%
NNC(CCc1ccccc1)c1nnnn1CC(=O)NCc1cccs1 (centres unmarked) — inhibition (EAPA; enzyme activity, inhibitor; 200 µM): 39.1%
CNC(=O)c1cc(Oc2ccc(NC(=O)Nc3ccc(Cl)c(C(F)(F)F)c3)cc2)ccn1 — inhibition (Serine/threonine-protein kinase SIK1 (SIK1, Homo sapiens, UniProt P57059); enzyme activity, inhibitor; 10 µM): 3%
CN(C)C1CCN(CC#Cc2nn(C3CCCC3)c3nc(NCc4ccccc4)ncc23)C1 (centres unmarked) — inhibition (Rho-associated protein kinase 1 (ROCK1, Homo sapiens, UniProt Q13464); enzyme activity, inhibitor, FRET; 10 µM): -4%
O=C(c1ccc(F)cc1)N(Cc1ccccc1)C1CCCCC1 — inhibition (BDKRB2; cell-free assay; 10 µM): -3%
COC(=O)CN1C(=O)Cc2c([nH]c3ccc(Br)cc23)-c2ccc(Cl)cc21 — inhibition (Trypanothione synthetase; enzyme activity, inhibitor, absorbance; 30 µM): 37.4%
O=C1N=C(N2CCCCN2)S/C1=C\c1ccc(F)cc1O — inhibition (BDKRB2; ligand displacement, radioligand; 10 µM): < 10%
Oc1ccc(-c2nnc(CCCOc3ccc(Cl)cc3Cl)o2)c(F)c1 — inhibition (dxs; enzyme activity, inhibitor; 120 µM): 49.2%
CC(C)(C)OC(=O)CN1C(=O)Cc2c([nH]c3ccc(Br)cc23)-c2ccc(Cl)cc21 — inhibition (Trypanothione synthetase; enzyme activity, inhibitor, absorbance; 30 µM): 10.3%
O=C(COc1ccc(Cl)cc1Cl)N/N=C/c1c[nH]c2ccccc12 — inhibition (dxs; enzyme activity, inhibitor; 200 µM): 45.3%
O=C(O)c1ccccn1 — inhibition (MMP3; enzyme activity, inhibitor; 1 mM, pH 6): > 80%
O=C(c1ccc(Cl)cc1)N(Cc1ccccc1)C1CCCCC1 — inhibition (BDKRB2; cell-free assay; 10 µM): -1.6%
Ic1cccc2cnccc12 — inhibition (NMNAT1 (Homo sapiens, UniProt Q9HAN9); enzyme activity, inhibitor; 10 µM): -3%
CCNC(=O)CN1C(=O)Cc2c([nH]c3ccc(Br)cc23)-c2ccc(Cl)cc21 — inhibition (Trypanothione synthetase; enzyme activity, inhibitor, absorbance; 30 µM): 41.4%
NNC(CCc1ccccc1)c1nnnn1Cc1ccc2c(c1)OCO2 (centres unmarked) — inhibition (EAPA; enzyme activity, inhibitor; 200 µM): 36.3%
CCOC(=O)CN1C(=O)Cc2c([nH]c3ccc(Br)cc23)-c2ccc(Cl)cc21 — inhibition (Trypanothione synthetase; enzyme activity, inhibitor, absorbance; 30 µM): 19.1%
O=C(Nc1ccc(S(=O)(=O)N2CCC(Cl)CC2)cc1)c1ccc([N+](=O)[O-])o1 — inhibition (BDKRB2; ligand displacement, radioligand; 10 µM): 4%
CCN(CC)CCNC(=O)CN1C(=O)Cc2c([nH]c3ccc(Br)cc23)-c2ccc(Cl)cc21 — inhibition (Trypanothione synthetase; enzyme activity, inhibitor, absorbance; 30 µM): 17.1%
O=C(c1ccc(OCCN2CCCCC2)cc1)c1c(-c2ccc(O)cc2)sc2cc(O)ccc12 — inhibition (Trypanothione synthetase; enzyme activity, inhibitor, absorbance; 25 µM): 24.5%
CN(Cc1ccc(NC(=O)C2=Cc3cc(-c4ccc(OCCCCCF)cc4)ccc3CCC2)cc1)C1CCOCC1 — inhibition (Tmem97; ligand displacement, radioligand; 10 µM): 7%
O=C(O)c1ccc(C(=O)O)nc1 — inhibition (MMP3; enzyme activity, inhibitor; 1 mM, pH 6): > 80%
N#Cc1cc(Cn2c(N3CCCC3)nc3ccccc32)ccc1F — inhibition (Tmem97; ligand displacement; 10 µM): 88.9%
CCCCCC(NN)c1nnnn1Cc1ccc2c(c1)OCCO2 (centres unmarked) — inhibition (EAPA; enzyme activity, inhibitor; 200 µM): 48.2%
CCN(CC)c1ccc(C2Nc3ccc(C(=O)c4ccccc4)cc3NC3=C2C(=O)CC(C)(C)C3)cc1 (centres unmarked) — inhibition (5-hydroxytryptamine receptor 2C (HTR2C, Homo sapiens, UniProt P28335); ligand displacement, radioligand; 10 µM): 5%
COc1ccc(CCC(C)N2CCc3cc(OC)c(OC)cc3C2)cc1 (centres unmarked) — inhibition (Tmem97; ligand displacement, radioligand; 0.1 µM): 98%
CCN(CC)C(=O)CN1C(=O)Cc2c([nH]c3ccc(Br)cc23)-c2ccc(Cl)cc21 — inhibition (Trypanothione synthetase; enzyme activity, inhibitor, absorbance; 30 µM): 7.8%
NNC(COCc1ccccc1)c1nnnn1Cc1ccc2c(c1)OCO2 (centres unmarked) — inhibition (EAPA; enzyme activity, inhibitor; 200 µM): 48.3%
CC(C)(C)OC(=O)NCCNC(=O)CN1C(=O)Cc2c([nH]c3ccc(Br)cc23)-c2ccc(Cl)cc21 — inhibition (Trypanothione synthetase; enzyme activity, inhibitor, absorbance; 30 µM): 38.5%
COc1cc(NC(C)=O)c(Cl)cc1C(=O)Nc1nccs1 — inhibition (BDKRB2; cell-free assay; 10 µM): -21.3%
